Assay results taken from ChEMBL document CHEMBL1641600, “Novel bifunctional alkylating agents, 5,10-dihydropyrrolo[1,2-b]isoquinoline derivatives, synthesis and biological activity” (Bioorg Med Chem, 2011).

Assays:
[1] = system: CCRF-CEM; assay: Ratio of IC50 for Taxol-resistant human CCRF-CEM cells to IC50 for human CCRF-CEM cells
[2] = system: CCRF-CEM; assay: Cytotoxicity against Taxol-resistant human CCRF-CEM cells after 72 hrs by XTT assay; format: functional, cell-based
Outline: (§1)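 Leukemic CCRF-CEM and its Taxol- and vinblastine-resistant sublines exposed 72 h to six or seven drug concentrations. XTT with phenazine methosulfate added for 6 h at 37 °C; absorbance read at 450 and 630 nm. IC50 obtained from dose-effect data by the median-effect principle.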

[3] = system: CCRF-CEM; assay: Cytotoxicity against vinblastine-resistant human CCRF-CEM cells after 72 hrs by XTT assay; format: functional, cell-based
Outline: as §1

[4] = system: CCRF-CEM; assay: Cytotoxicity against human CCRF-CEM cells after 72 hrs by XTT assay; format: functional, cell-based
Outline: as §1

[5] = system: HCT-116; assay: Cytotoxicity against human HCT116 cells after 72 hrs by SRB assay; format: functional, cell-based; settings: HCT-116, 72 h
Outline: (§2)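 MX-1 breast and HCT-116 colon carcinoma cells exposed 72 h to six or seven drug concentrations. Growth measured by SRB assay with microplate absorbance. IC50 obtained from dose-effect data by the median-effect principle.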

[6] = system: MX1; assay: Cytotoxicity against human MX1 cells after 72 hrs by SRB assay; format: functional, cell-based; settings: MX1, 72 h
Outline: as §2

[7] = Cytotoxicity against human U87 cells after 72 hrs by Alamar blue assay; format: functional, cell-based, U-87MG ATCC; settings: U-87 MG
Outline: (§3)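 H1299, PC3, OECM1 and U87 cells exposed 72 h to six or seven drug concentrations. Alamar blue added for 6 h at 37 °C; absorbance read at 570 and 600 nm. IC50 obtained from dose-effect data by the median-effect principle.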

[8] = Cytotoxicity against human OECM1 cells after 72 hrs by Alamar blue assay; format: functional, cell-based; settings: OECM1, 72 h
Outline: as §3

[9] = Cytotoxicity against human H1299 cells after 72 hrs by Alamar blue assay; format: functional, cell-based; settings: NCI-H1299, 72 h
Outline: as §3

[10] = system: PC-3; assay: Cytotoxicity against human PC3 cells after 72 hrs by Alamar blue assay; format: functional, cell-based; settings: PC-3, 72 h
Outline: as §3

Structure (SMILES)	Ratio IC50 [1]	IC50 [2] [nM]	IC50 [3] [nM]	IC50 [4] [nM]	IC50 [5] [nM]	IC50 [6] [nM]	IC50 [7] [nM]	IC50 [8] [nM]	IC50 [9] [nM]	IC50 [10] [nM]
CC(=O)O[C@H]1C(=O)[C@@]2(C)[C@H]([C@H](OC(=O)c3ccccc3)[C@]3(O)C[C@H](OC(=O)[C@H](O)[C@@H](NC(=O)c4ccccc4)c4ccccc4)C(C)=C1C3(C)C)[C@]1(OC(C)=O)CO[C@@H]1C[C@@H]2O [PACLITAXEL]	330	–	–	–	–	–	–	–	–	–
CCNC(=O)OCc1c(COC(=O)NCC)c(-c2ccccc2)n2c1Cc1ccccc1C2	1.01	260	230	260	–	–	–	–	–	–
CNC(=O)OCc1c(COC(=O)NC)c2n(c1C)Cc1ccccc1C2	0.86	110	80	130	1170	1680	–	–	–	–
CC[C@]1(O)C[C@@H]2CN(CCc3c([nH]c4ccccc34)[C@@](C(=O)OC)(c3cc4c(cc3OC)N(C)[C@H]3[C@@](O)(C(=O)OC)[C@H](OC(C)=O)[C@]5(CC)C=CCN6CC[C@]43[C@@H]65)C2)C1 [VINBLASTINE]	106.2	–	–	–	–	–	–	–	–	–
CCNC(=O)OCc1c(COC(=O)NCC)c(-c2ccc(Cl)cc2)n2c1Cc1ccccc1C2	0.59	350	570	590	620	1690	33600	25300	37200	11000
CCNC(=O)OCc1c(COC(=O)NCC)c(-c2ccc(OC)c(OC)c2)n2c1Cc1ccccc1C2	0.75	810	650	1070	–	–	–	–	–	–
COc1ccc(-c2c(COC(=O)NC(C)C)c(COC(=O)NC(C)C)c3n2Cc2ccccc2C3)cc1	0.56	190	160	340	970	980	21000	8830	13200	6790
COc1ccc(-c2c(CO)c(CO)c3n2Cc2ccccc2C3)cc1	1.02	250	110	230	1130	1990	10600	6120	13900	10900
CCNC(=O)OCc1c(COC(=O)NCC)c(-c2ccc(OC)cc2)n2c1Cc1ccccc1C2	0.58	220	350	370	750	1270	17100	10500	27600	18500
CCc1c(COC(=O)NC(C)C)c(COC(=O)NC(C)C)c2n1Cc1ccccc1C2	0.56	320	180	570	–	–	–	–	–	–
CC(C)NC(=O)OCc1c(COC(=O)NC(C)C)c(-c2ccccc2)n2c1Cc1ccccc1C2	0.5	230	250	450	–	–	–	–	–	–
CNC(=O)OCc1c(COC(=O)NC)c(-c2ccc(OC)cc2)n2c1Cc1ccccc1C2	0.72	130	90	180	1070	1330	–	–	–	–
OCc1c(CO)c(-c2ccc(Cl)cc2)n2c1Cc1ccccc1C2	1.28	770	720	600	3060	3280	26700	12000	24700	9850
CC(C)NC(=O)OCc1c(COC(=O)NC(C)C)c(-c2ccc(Cl)cc2)n2c1Cc1ccccc1C2	1.16	630	570	540	690	1700	22700	26100	25200	9970
COc1ccc(-c2c(CO)c(CO)c3n2Cc2ccccc2C3)cc1OC	0.69	760	620	1100	–	–	–	–	–	–
COc1cc(-c2c(CO)c(CO)c3n2Cc2ccccc2C3)cc(OC)c1OC	1.45	2880	2780	1970	–	–	–	–	–	–

Structure (SMILES)	Ratio IC50 [1]	IC50 [2] [nM]	IC50 [3] [nM]	IC50 [4] [nM]	IC50 [5] [nM]	IC50 [6] [nM]	IC50 [7] [nM]	IC50 [8] [nM]	IC50 [9] [nM]	IC50 [10] [nM]
CC(C)NC(=O)OCc1c(COC(=O)NC(C)C)c(-c2ccc(F)cc2)n2c1Cc1ccccc1C2	0.3	230	230	760	630	1170	36900	11000	8130	12300
OCc1c(CO)c(-c2ccc(Cl)c(Cl)c2)n2c1Cc1ccccc1C2	0.57	4820	6420	8440	–	–	–	–	–	–
CCNC(=O)OCc1c(COC(=O)NCC)c2n(c1CC)Cc1ccccc1C2	0.48	210	240	440	–	–	–	–	–	–
OCc1c(CO)c(-c2ccc(F)c(F)c2)n2c1Cc1ccccc1C2	1.11	1260	950	1140	3210	6990	–	–	–	–
COc1ccc(-c2c(COC(=O)NC(C)C)c(COC(=O)NC(C)C)c3n2Cc2ccccc2C3)cc1OC	0.46	600	770	1290	–	–	–	–	–	–
CCNC(=O)OCc1c(COC(=O)NCC)c(-c2ccc(Cl)c(Cl)c2)n2c1Cc1ccccc1C2	0.38	900	1190	2370	–	–	–	–	–	–
CCNC(=O)OCc1c(COC(=O)NCC)c(-c2cc(OC)c(OC)c(OC)c2)n2c1Cc1ccccc1C2	1.52	2140	3130	1410	–	–	–	–	–	–
CC(C)NC(=O)OCc1c(COC(=O)NC(C)C)c(-c2ccc(Cl)c(Cl)c2)n2c1Cc1ccccc1C2	0.69	2470	1350	3550	–	–	–	–	–	–
CCc1c(CO)c(CO)c2n1Cc1ccccc1C2	1.15	210	190	180	–	–	–	–	–	–
CC(C)NC(=O)OCc1c(COC(=O)NC(C)C)c(-c2ccc(F)c(F)c2)n2c1Cc1ccccc1C2	0.58	780	610	1330	–	–	–	–	–	–
CCNC(=O)OCc1c(COC(=O)NCC)c(-c2ccc(F)c(F)c2)n2c1Cc1ccccc1C2	0.6	1250	670	2080	–	–	–	–	–	–
CNC(=O)OCc1c(COC(=O)NC)c(-c2ccc(Cl)cc2)n2c1Cc1ccccc1C2	1.18	220	160	190	40	1180	–	–	–	–
CNC(=O)OCc1c(COC(=O)NC)c(-c2ccc(F)c(F)c2)n2c1Cc1ccccc1C2	0.91	450	470	490	360	2730	–	–	–	–
OCc1c(CO)c(-c2ccccc2)n2c1Cc1ccccc1C2	0.99	500	290	510	–	–	–	–	–	–
COc1cc(-c2c(COC(=O)NC(C)C)c(COC(=O)NC(C)C)c3n2Cc2ccccc2C3)cc(OC)c1OC	1.35	1200	1420	890	–	–	–	–	–	–
